Experimental data published in ChEMBL document CHEMBL4004881, “Perfluorinated hydroxamic acids are potent and selective inhibitors of HDAC-like enzymes from Pseudomonas aeruginosa” (Bioorg Med Chem Lett, 2017).
pKi: −log10 of the molar value.

Columns and labels:
[1] = Inhibition of Pseudomonas aeruginosa PA0321 using Boc-Lys(trifluoroacetyl)-AMC as substrate preincubated for 30 mins followed by substrate addition measured after 60 mins by trypsin-based fluorescence assay
[2] = Inhibition of Pseudomonas aeruginosa PA1409 using Boc-Lys(trifluoroacetyl)-AMC as substrate preincubated for 30 mins followed by substrate addition measured after 60 mins by trypsin-based fluorescence assay
[3] = Inhibition of Pseudomonas aeruginosa PA3774 using Boc-Lys(trifluoroacetyl)-AMC as substrate preincubated for 30 mins followed by substrate addition measured after 60 mins by trypsin-based fluorescence assay
Histone deacetylase 4 = Histone deacetylase 4 (Homo sapiens, UniProt P56524); test: Inhibition of human HDAC4 using Boc-Lys(trifluoroacetyl)-AMC as substrate preincubated for 30 mins followed by substrate addition measured after 60 mins by trypsin-based fluorescence assay
Histone deacetylase 4, sequence (P56524 whole entry): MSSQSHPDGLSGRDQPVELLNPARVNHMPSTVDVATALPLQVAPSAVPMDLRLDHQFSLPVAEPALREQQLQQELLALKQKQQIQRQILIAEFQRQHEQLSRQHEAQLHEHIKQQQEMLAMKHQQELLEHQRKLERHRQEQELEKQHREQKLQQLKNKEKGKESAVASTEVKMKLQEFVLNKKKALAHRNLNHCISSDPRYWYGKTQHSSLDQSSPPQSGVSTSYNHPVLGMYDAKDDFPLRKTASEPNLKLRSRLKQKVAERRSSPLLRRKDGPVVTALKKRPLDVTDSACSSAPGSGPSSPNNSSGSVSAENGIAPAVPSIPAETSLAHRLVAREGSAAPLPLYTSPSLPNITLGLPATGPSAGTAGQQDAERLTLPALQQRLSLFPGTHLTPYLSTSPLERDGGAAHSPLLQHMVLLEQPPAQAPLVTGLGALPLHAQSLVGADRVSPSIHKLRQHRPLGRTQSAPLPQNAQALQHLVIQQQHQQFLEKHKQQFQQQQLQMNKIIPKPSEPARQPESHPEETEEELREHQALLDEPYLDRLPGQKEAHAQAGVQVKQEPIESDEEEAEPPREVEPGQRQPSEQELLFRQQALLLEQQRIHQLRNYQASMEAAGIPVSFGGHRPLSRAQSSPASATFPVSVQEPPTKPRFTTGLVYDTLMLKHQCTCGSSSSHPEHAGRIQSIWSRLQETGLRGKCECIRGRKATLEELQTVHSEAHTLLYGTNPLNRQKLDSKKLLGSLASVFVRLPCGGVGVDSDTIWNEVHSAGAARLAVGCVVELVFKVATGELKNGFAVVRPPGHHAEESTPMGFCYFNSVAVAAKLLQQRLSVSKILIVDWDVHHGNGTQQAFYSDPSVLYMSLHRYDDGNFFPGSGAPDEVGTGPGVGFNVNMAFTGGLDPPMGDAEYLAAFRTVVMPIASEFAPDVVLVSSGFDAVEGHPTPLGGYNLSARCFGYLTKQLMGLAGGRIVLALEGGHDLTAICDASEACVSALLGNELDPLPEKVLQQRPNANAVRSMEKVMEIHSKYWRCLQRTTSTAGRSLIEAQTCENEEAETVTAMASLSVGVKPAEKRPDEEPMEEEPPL

Histone deacetylase 5 = Histone deacetylase 5 (Homo sapiens, UniProt Q9UQL6); test: Inhibition of human HDAC5 using Boc-Lys(trifluoroacetyl)-AMC as substrate preincubated for 30 mins followed by substrate addition measured after 60 mins by trypsin-based fluorescence assay
Histone deacetylase 5, sequence (Q9UQL6 whole entry): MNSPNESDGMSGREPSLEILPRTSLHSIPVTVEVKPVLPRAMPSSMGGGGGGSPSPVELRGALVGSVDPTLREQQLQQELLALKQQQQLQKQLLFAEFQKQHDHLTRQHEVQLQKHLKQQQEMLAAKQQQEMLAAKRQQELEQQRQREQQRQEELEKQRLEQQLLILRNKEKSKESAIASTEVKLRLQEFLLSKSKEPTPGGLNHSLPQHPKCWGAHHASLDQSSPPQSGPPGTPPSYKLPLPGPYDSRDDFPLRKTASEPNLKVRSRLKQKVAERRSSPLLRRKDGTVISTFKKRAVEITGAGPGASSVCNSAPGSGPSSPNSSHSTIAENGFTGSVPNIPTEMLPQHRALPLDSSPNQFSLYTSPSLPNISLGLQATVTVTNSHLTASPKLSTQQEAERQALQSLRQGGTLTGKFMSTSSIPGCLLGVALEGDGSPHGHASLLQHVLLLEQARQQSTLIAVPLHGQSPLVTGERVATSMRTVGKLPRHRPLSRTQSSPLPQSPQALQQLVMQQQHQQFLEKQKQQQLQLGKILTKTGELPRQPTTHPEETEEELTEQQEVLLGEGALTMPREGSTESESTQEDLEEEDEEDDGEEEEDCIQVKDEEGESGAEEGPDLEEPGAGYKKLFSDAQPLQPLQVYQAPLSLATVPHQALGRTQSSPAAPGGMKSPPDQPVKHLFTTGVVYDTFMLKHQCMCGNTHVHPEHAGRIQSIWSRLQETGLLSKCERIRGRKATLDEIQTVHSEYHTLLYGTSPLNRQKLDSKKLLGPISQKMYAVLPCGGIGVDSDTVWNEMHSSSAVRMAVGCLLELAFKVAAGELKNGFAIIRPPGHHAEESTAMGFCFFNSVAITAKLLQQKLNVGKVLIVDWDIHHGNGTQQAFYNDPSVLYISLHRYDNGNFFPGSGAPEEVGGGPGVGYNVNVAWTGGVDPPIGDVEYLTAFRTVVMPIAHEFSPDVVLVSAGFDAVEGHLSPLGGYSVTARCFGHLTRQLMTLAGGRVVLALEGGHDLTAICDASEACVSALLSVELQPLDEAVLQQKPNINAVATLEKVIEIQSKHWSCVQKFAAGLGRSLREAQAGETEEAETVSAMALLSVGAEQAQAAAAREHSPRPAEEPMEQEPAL

[4] = Inhibition of Bordetella HDAH using Boc-Lys(trifluoroacetyl)-AMC as substrate preincubated for 30 mins followed by substrate addition measured after 60 mins by trypsin-based fluorescence assay
Procedure, shortened: (§1)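 Bacterial HDAH activity was measured by a fluorogenic assay in which the deacetylated substrate is converted to fluorescent dye by trypsin. Ki was calculated via Cheng-Prusoff from IC50 values, which were fitted to dose-response curves spanning 10 ligand concentrations.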

[5] = Inhibition of Alcaligenes HDAH using Boc-Lys(trifluoroacetyl)-AMC as substrate preincubated for 30 mins followed by substrate addition measured after 60 mins by trypsin-based fluorescence assay; procedure, shortened: as §1

Row | Structure (SMILES) | pKi [1] | pKi [2] | pKi [3] | pKi (Histone deacetylase 4) | pKi (Histone deacetylase 5) | pKi [4] | pKi [5]
1 | O=C(NO)C(F)(F)C(F)(F)C(F)(F)C(F)(F)C(F)(F)C(F)(F)C(=O)Nc1ccc2ccc3cccc4ccc1c2c34 | 5.39 | 4.80 | 6.64 | < 4.30 | < 4.30 |  | 
2 | O=C(NO)C(F)(F)C(F)(F)C(F)(F)C(F)(F)C(F)(F)C(F)(F)C(=O)Nc1ccc(Cl)cc1 | 5.68 | 5.24 | 6.77 | < 4.30 | < 4.30 | 7.07 | 7.07
3 | O=C(NO)C(F)(F)C(F)(F)C(F)(F)C(F)(F)C(F)(F)C(F)(F)C(=O)Nc1cccc2ccccc12 | 5.15 | 4.68 | 6.46 | < 4.30 | < 4.30 |  | 
4 | O=C(NO)C(F)(F)C(F)(F)C(F)(F)C(F)(F)C(F)(F)C(F)(F)C(=O)Nc1ccc(I)cc1 | 5.96 | 5.39 | 7.34 | < 4.30 | < 4.30 |  | 
5 | O=C(NO)C(F)(F)C(F)(F)C(F)(F)C(F)(F)C(F)(F)C(F)(F)C(=O)Nc1ccccc1 | 6.15 | 5.59 | 7.66 | < 4.30 | 4.89 |  | 
6 | O=C(NO)C(F)(F)C(F)(F)C(F)(F)C(F)(F)C(F)(F)C(F)(F)C(=O)Nc1cc2ccccc2c2ccccc12 | 5.22 | 4.96 | 6.60 | < 4.30 | < 4.30 |  | 
7 | CCc1cccc(NC(=O)C(F)(F)C(F)(F)C(F)(F)C(F)(F)C(F)(F)C(F)(F)C(=O)NO)c1 | 5.68 | 5.17 | 6.62 | < 4.30 | < 4.30 |  | 
8 | O=C(NO)C(F)(F)C(F)(F)C(F)(F)C(F)(F)C(F)(F)C(F)(F)C(=O)Nc1nc(-c2ccccc2)cs1 | 5.07 | < 4.30 | 4.92 | < 4.30 | < 4.30 |  | 
9 | CC(=O)Nc1ccc(NC(=O)C(F)(F)C(F)(F)C(F)(F)C(F)(F)C(F)(F)C(F)(F)C(=O)NO)cc1 | 5.44 | 5.12 | 6.49 | < 4.30 | < 4.30 |  | 
10 | O=C(Nc1ccccc1)C(F)(F)C(F)(F)C(F)(F)C(F)(F)C(F)(F)C(F)(F)C(=O)Nc1ccccc1 | < 4.30 | < 4.30 | 5.00 | < 4.30 | < 4.30 |  | 
11 | O=C(NO)C(F)(F)C(F)(F)C(F)(F)C(F)(F)C(F)(F)C(F)(F)C(=O)Nc1cccc(-c2ccccc2)c1 | 5.82 | 5.36 | 7.00 | < 4.30 | < 4.30 |  | 
12 | Cc1ccc(NC(=O)C(F)(F)C(F)(F)C(F)(F)C(F)(F)C(F)(F)C(F)(F)C(=O)NO)cc1 | 5.64 | 5.21 | 6.72 | < 4.30 | < 4.30 |  | 
13 | O=C(NO)C(F)(F)C(F)(F)C(F)(F)C(F)(F)C(F)(F)C(F)(F)C(=O)Nc1ccc2cc3ccccc3cc2c1 | 4.62 | < 4.30 | 5.70 | < 4.30 | < 4.30 |  | 
14 | O=C(NO)C(F)(F)C(F)(F)C(F)(F)C(F)(F)C(F)(F)C(F)(F)C(=O)Nc1ccc(-c2ccccc2)cc1 | 5.82 | 5.51 | 7.34 | < 4.30 | < 4.30 |  | 
15 | O=C(NO)C(F)(F)C(F)(F)C(F)(F)C(F)(F)C(F)(F)C(F)(F)C(=O)Nc1cccc2cc3ccccc3cc12 | 5.05 | 4.96 | 5.96 | < 4.30 | < 4.30 |  | 
16 | O=C(NO)C(F)(F)C(F)(F)C(F)(F)C(F)(F)C(F)(F)C(F)(F)C(=O)Nc1ccc(-c2cnnn2-c2ccccc2)cc1 | 4.66 | 4.82 | 5.51 | < 4.30 | < 4.30 |  | 
17 | N#Cc1ccc(NC(=O)C(F)(F)C(F)(F)C(F)(F)C(F)(F)C(F)(F)C(F)(F)C(=O)NO)cc1 | 5.55 | 5.15 | 6.49 | < 4.30 | < 4.30 |  | 
18 | O=C(NO)C(F)(F)C(F)(F)C(F)(F)C(F)(F)C(F)(F)C(F)(F)C(=O)Nc1cccc(-c2cn(-c3ccccc3)nn2)c1 | < 4.30 | < 4.30 | 5.59 | < 4.30 | < 4.30 |  | 
19 | O=C(NO)C(F)(F)C(F)(F)C(F)(F)C(F)(F)C(F)(F)C(F)(F)C(=O)Nc1ccc2ccccc2c1 | 5.92 | 5.42 | 6.28 | < 4.30 | < 4.30 |  | 
20 | O=C(NO)C(F)(F)C(F)(F)C(F)(F)C(F)(F)C(F)(F)C(F)(F)C(=O)Nc1ccccc1-c1ccccc1 | 4.92 | 4.77 | 5.96 | < 4.30 | < 4.30 |  | 
